In the array DNA melting data of Ke et al. (doi:10.1101/2024.01.08.574731):

Tests used:
[1] = folding enthalpy; higher = less favourable; fluorescence melt of hairpins on a sequencing array, two-state fit; conditions: sodium 0.088 M
How it was run: (§1)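 With Cy3 and quencher oligos annealed, library hairpins on a sequenced MiSeq flow cell were imaged for Cy3 fluorescence in 50 mM Na-HEPES pH 8.0, 25 mM NaCl, in 2.5 °C steps up to 60 °C. Melting temperature and folding enthalpy were derived from bootstrapped two-state fits of signals normalised to pre-quench Cy3 and to control constructs. Four replicates were combined by inverse variance, with fitted temperatures raised by 9.35 °C to match UV melts.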

[2] = melting temperature; fluorescence melt of hairpins on a sequencing array, two-state fit, raised by 9.35 °C to match UV melts; conditions: sodium 0.088 M
How it was run: as §1

| Sequence | folding enthalpy [1] [kcal/mol] | Tm [2] [°C] |
| --- | --- | --- |
| GAGTGACGAAAGTCCTC (((.(((....)))))) | -19.5 | 47.9 |
| GGACGCGAAAGCGACTCC ((((((....)))..))) | -11.6 | 46.2 |
| GATCAGCCAACTGATC ((((((....)))))) | -33.8 | 49.6 |
| GAGACGCCGAAAGGCCTC (((..(((....)))))) | -8.48 | 30.6 |
| GCGTGCGAAAGCACTCGC ((((((....)))..))) | -12.4 | 51.5 |
| GTCATTCCGAAAGGAGAC (((..(((....)))))) | -10.2 | 29.2 |
| GCCAATGGAAACATTGAC (.(((((....))))).) | -22.2 | 37.7 |
| GAACAACCGAAAGGTTTC (((..(((....)))))) | -9.63 | 29.3 |
| GCAACGGGAAACCGTCAC (..((((....))))..) | -11.2 | 27.1 |
| AGGATGAAAATCCT (((((....))))) | -22.2 | 41.6 |
| GATATACCGAAAGGTATC (((..(((....)))))) | -13.3 | 32.8 |
| GGCTTAGGAAACTAAACC ((.((((....)))).)) | -15.7 | 31.8 |
| GAGCTCCGAAAGGAACTC (((.(((....))).))) | -27.5 | 50.6 |
| GATCGGAATGCCGATC ((((((....)))))) | -33.7 | 54.9 |
| GATTTCGGAAACGAAATC (((((((....))))))) | -41.2 | 58.1 |
| GCCTTGCGAAAGCCATGC ((.(.((....)).).)) | -3.66 | 27 |
| GAGTTCCGAAAGGAGCTC (((.(((....))).))) | -37 | 57.1 |
| GGTGAACGAAAGTTAACC (((.(((....))).))) | -34.1 | 49.2 |
| GATCCTCCCTAGGATC ((((((....)))))) | -39.7 | 50.8 |
| GATGTAGGAAACTACATC (((((((....))))))) | -40.4 | 54.6 |
| GCCTTCGAAAGAACAGGC ((((((....)))..))) | -26.7 | 40.9 |
| GATCTCATGTGAGATC ((((((....)))))) | -36.2 | 52.9 |
| GTAGGTGGAAACGCTTAC (((.(.(....).).))) | -23 | 31.4 |

| Sequence | folding enthalpy [1] [kcal/mol] | Tm [2] [°C] |
| --- | --- | --- |
| GGACTCACGAAAGTGTCC (((..(((....)))))) | -19.3 | 41.5 |
| GCTAGCGAAAGCTCAGC ((((((....))).))) | -19.6 | 48.9 |
| GATCGATGCGTCGATC ((((((....)))))) | -43.7 | 57 |
| GATCCTGTCAGGATC ((((((...)))))) | -36.7 | 56.5 |
| GGACTCGGAAACAAGTCC (((((.(....).))))) | -27.8 | 42.2 |
| GATCTTTTGAAAGATC ((((((....)))))) | -28.3 | 44.7 |
| GATCGGTTTCCCGATC ((((((....)))))) | -40.4 | 57.1 |
| GCGGATCTCCGC ((((....)))) | -25.3 | 59.6 |
| GGAAACTCGAAAGAGTCC (((..(((....)))))) | -14.3 | 33.8 |
| GACGCTACGAAAGTAGTC (((..(((....)))))) | -13.2 | 35.9 |
| GGGCAGCGAAAGCTCCC (((.(((....)))))) | -20.3 | 57.3 |
| GCCCGGCGAAAGCTGAGC ((.(.((....)).).)) | -18.3 | 48.7 |
| CGCCCCGGAAACGGCGCG (((.(((....))).))) | -36.5 | 52.1 |
| GCCTACCGAAAGGTGGC (((.(((....)))))) | -25.4 | 57 |
| GATCAAGCATTGATC ((((((...)))))) | -47.9 | 52.1 |
| GCGCGCGAAAGCGCCCGC ((((((....)))..))) | -9.74 | 45.8 |
| GCCAGCGAAAGCTCCGGC ((((((....)))..))) | -19.9 | 44.5 |
| GGAGCAGGAAACCGCTCC (((((.(....).))))) | -34.1 | 55.2 |
| GATCTAAGTTAGATC ((((((...)))))) | -29.9 | 37.3 |
| GCGGGCCTCCGC ((((....)))) | -22.5 | 64 |
| GGACAGGGAAACCTATCC (((.(((....))).))) | -19.3 | 32.6 |
| GCAATGCGAAAGCAGCGC ((..(((....)))..)) | -18.8 | 55.9 |
| GGCGAAGGAAACTTCGTC (.(((((....))))).) | -35.7 | 53.1 |

| Sequence | folding enthalpy [1] [kcal/mol] | Tm [2] [°C] |
| --- | --- | --- |
| GATCGAAAGTCGATC ((((((...)))))) | -30.5 | 48.8 |
| GGAGTTGGAAACAATTCC (((.(((....))).))) | -29.6 | 43 |
| GCTGGGCGAAAGCGTAGC (((..((....))..))) | -22.5 | 52.1 |
| GATCGGAATCCGATC ((((((...)))))) | -34.8 | 53.5 |
| GCTGAGGGAAACCTCAGC (((((((....))))))) | -45.2 | 69.2 |
| GCTACGCGAAAGCGCTGC ((..(((....)))..)) | -15.2 | 43.5 |
| GCAGTGCGAAAGCGATGC (((..((....))..))) | -30.6 | 62.4 |
| GGTCCGCGAAAGCGAACC (((.(((....))).))) | -28.1 | 57.5 |
| GTACCCGAAAGGGATAC ((((((....))).))) | -15.3 | 47 |
| GACGACGAAAGTCGGGTC ((((((....)))..))) | -12.8 | 64.1 |
| GCCGGCGGAAACACCGGC (((((.(....).))))) | -44.1 | 66.8 |
| CGGCGCGGAAACGCCCCG (((.(((....))).))) | -17.5 | 52 |
| GAACAACGAAAGTTTTTC (((.(((....))).))) | -17.8 | 31.6 |
| GATCCCAGCGGGATC ((((((...)))))) | -37.9 | 68.9 |
| GGAGGGGGAAACCCCTTC (.(((((....))))).) | -24.1 | 50.6 |
| GGTAAGGGAAACCTTACC (((((((....))))))) | -46.1 | 57.5 |
| GTTGGGTCGAAAGACAAC (((..(((....)))))) | -18.2 | 38.1 |
| GCGACCATTCGC ((((....)))) | -24.4 | 47.4 |
| GTCTCCGAAAGGACCGAC ((((((....)))..))) | -16.9 | 28.2 |
| GATGACGAAAGTCGTATC ((((((....)))..))) | -12.1 | 36 |
| GGGGGCGAAAGCCCGCCC ((((((....)))..))) | -9.36 | 55.6 |
| GACATGCCGAAAGGCGTC (((..(((....)))))) | -11.1 | 41.2 |
| GAGCGCGAAAGCGTGCTC ((((((....)))..))) | -17.1 | 56.4 |

| Sequence | folding enthalpy [1] [kcal/mol] | Tm [2] [°C] |
| --- | --- | --- |
| GCGTAGTGACGC ((((....)))) | -15.4 | 53.7 |
| GCCCGGCGAAAGCCTAGC ((..(((....)))..)) | -13.8 | 27.2 |
| GGTGCTGGAAACAGCGTC (..((((....))))..) | -12.8 | 41 |
| GCACCCGAAAGGGAGTGC ((((((....)))..))) | -38.3 | 54 |
| GCACCGCGAAAGCTGCGC ((.(.((....)).).)) | -24.4 | 47.4 |
| GAGTTCGGAAACGAACTC (((((((....))))))) | -39.4 | 67.3 |
| GGTAGTGGAAACACTATC (.(((((....))))).) | -23.4 | 43.5 |
| GGCTTTGGAAACAAAACC ((.((((....)))).)) | -27.3 | 36.8 |
| GACGGCGCGAAAGCGGTC (((..(((....)))))) | -9.91 | 48.2 |
| GCCCTTGCGAAAGCAGGC (((..(((....)))))) | -14.7 | 43.8 |
| GTTGCCCGAAAGGGAAAC (((.(((....))).))) | -32.2 | 56.4 |
| GATATGGGAAACCATACC (.(((((....))))).) | -15 | 29.5 |
| GCCACGCGAAAGCGGAGC ((..(((....)))..)) | -17.1 | 54.4 |
| GCCGCGCGAAAGCTCTGC ((.(.((....)).).)) | -10.9 | 30.7 |
| GCCGGCGAAAGCCTGGC ((((((....))).))) | -24.8 | 68.8 |
| GTAAGGCGAAAGCCTAC (((.(((....)))))) | -11.4 | 46 |
| GTCCATCGAAAGATAGAC (((.(((....))).))) | -30.5 | 35.2 |
| GATGTGCGAAAGCAGATC (((.(((....))).))) | -32.7 | 52.5 |
| GATCGTCTTACGATC ((((((...)))))) | -34.8 | 57.1 |
| GCTGGGCGAAAGCCAAGC (((.(((....))).))) | -26.8 | 66.8 |
| TCAGGGAAACCTGA (((((....))))) | -22.8 | 41.8 |
| GTGTCACGAAAGTGCCAC (((.(((....))).))) | -51.5 | 52.2 |
| CGGTAGCGGAAACGCCCG (((..(((....)))))) | -23.4 | 48.7 |
